Measured values from ChEMBL document CHEMBL5705894, “SB1518, a novel macrocyclic pyrimidine-based JAK2 inhibitor for the treatment of myeloid and lymphoid malignancies” (Leukemia, 2011).
The source made the active and inactive calls. The rule behind the calls is not given here.

Legend:
[1] = tested on: Tyrosine-protein kinase JAK2 (Homo sapiens), O60674 [V617F]; settings: HEL 92.1.7, dose 1000.0 nM, time 3.0 hrs
[2] = Toxicity in athymic BALB/c nude mouse xenografted with mouse Ba/F3 cells harboring JAK2 V617F mutant assessed as liver weight at 150 mg/kg, po administered for 12 days relative to control; format: organism-based, BaF3; settings: in vivo, 288 h, time 12 day
Method in brief: (§1)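 Ba/F3-JAK2V617F cells (2 × 10^6 in serum-free medium) were injected into the tail vein of BALB/c nude mice. From day 4 after inoculation, mice got SB1518 by oral gavage (10 ml/kg) at 50 or 150 mg/kg once daily. Groups held 10 mice, and four naive mice gave baseline values.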

[3] = Toxicity in athymic BALB/c nude mouse xenografted with mouse Ba/F3 cells harboring JAK2 V617F mutant assessed as weight loss at 150 mg/kg, po administered for 12 days; format: organism-based, BaF3; settings: in vivo, 288 h, time 12 day
Method in brief: as §1

[4] = Toxicity in athymic BALB/c nude mouse xenografted with mouse Ba/F3 cells harboring JAK2 V617F mutant assessed as platelet count at 150 mg/kg, po administered for 12 days by ScilVET abc hematology analyzer method; format: organism-based, BaF3; settings: in vivo, 288 h, time 12 day
Method in brief: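 Engraftment model: BALB/c nude mice were given 2 × 10^6 Ba/F3-JAK2V617F cells i.v. by tail vein. Once-daily oral gavage (10 ml/kg) of 50 or 150 mg/kg began on day 4 after inoculation, with 10 mice per group and four naive mice as baseline. Blood counts were taken on a veterinary hematology analyzer.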

[5] = Toxicity in athymic BALB/c nude mouse xenografted with mouse Ba/F3 cells harboring JAK2 V617F mutant assessed as hematocrit count at 150 mg/kg, po administered for 12 days by ScilVET abc hematology analyzer method; format: organism-based, BaF3; settings: in vivo, 288 h, time 12 day
Method in brief: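 BALB/c nude mice were injected in the tail vein with 2 × 10^6 Ba/F3-JAK2V617F cells in serum-free medium. Oral dosing at 50 or 150 mg/kg once daily began on day 4, with 10 mice per group and 4 naive baseline mice. Blood counts were taken on a hematology analyzer.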

[6] = Toxicity in SCID Beige mouse xenografted with human SET2 cells assessed as decrease in body weight at 75 mg/kg, po administered for 18 days relative to control; format: organism-based; design: scale not given: the % may be the effect or the level left; settings: in vivo, 432 h, time 18 day
[7] = Toxicity in SCID Beige mouse xenografted with human SET2 cells assessed as increase in body weight at 150 mg/kg, po administered for 18 days relative to control; format: organism-based; settings: in vivo, 432 h, time 18 day
[8] = Toxicity in SCID Beige mouse xenografted with human SET2 cells assessed as platelet count at 150 mg/kg, po administered for 18 days by ScilVET abc hematology analyzer method; format: organism-based; settings: in vivo, 432 h, time 18 day
[9] = Toxicity in SCID Beige mouse xenografted with human SET2 cells assessed as hematocrit count at 150 mg/kg, po administered for 18 days by ScilVET abc hematology analyzer method; format: organism-based; settings: in vivo, 432 h, time 18 day
[10] = Toxicity in SCID Beige mouse xenografted with human SET2 cells assessed as leukopenia at 150 mg/kg, po administered for 18 days by ScilVET abc hematology analyzer method; format: organism-based; settings: in vivo, 432 h, time 18 day
[11] = Cytotoxicity against human EPC cells derived from healthy volunteers assessed as inhibition of cell viability incubated for 48 hrs by CellTiterGlo assay; format: toxicity, cell-based
Method in brief: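 Erythroid progenitors expanded from PBMCs of PV patients or normal volunteers using a 2-step protocol. On day 12 of expansion, cells were exposed to compound for 48 h and viability was read by CellTiter-Glo. Day-12 cells were phenotyped by CD71/CD235A flow staining.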

[12] = Induction of apoptosis in human EPC cells derived from polycythemia vera patients assessed as activation of caspase-3/7 level incubated for 16 hrs; format: toxicity, cell-based; settings: human, epc, time 16 hrs
[13] = Induction of apoptosis in human EPC cells derived from healthy volunteers assessed as activation of caspase-3/7 level incubated for 16 hrs; format: toxicity, cell-based
[14] = Cytotoxicity against human Erythroid progenitor cells assessed as inhibition of colony growth formation; format: toxicity, cell-based, Erythroid progenitor cell
Method in brief: (§2)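 PBMCs from PV patients, 2–8 × 10^5 per plate, were plated in minimal methylcellulose medium with graded drug concentrations or DMSO, in triplicate. After 14 days, erythroid (BFU-E, CFU-E) and myeloid (CFU-M, CFU-GM) colonies were counted.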

[15] = Cytotoxicity against human Myeloid progenitor cells assessed as inhibition of colony growth formation; format: toxicity, cell-based, Myeloid progenitor cell
Method in brief: as §2

[16] = tested on: BaF3; test: Cytotoxicity against mouse BaF3 cells expressing JAK2 V617F mutant xenografted in athymic BALB/c nude mouse assessed as inhibition of cell viability administered for 24 hrs by CellTiterGlo assay; format: toxicity, cell-based; settings: in vivo, po, 150 mg/kg
[17] = AUC (0 to infinity) in athymic BALB/c nude mouse xenografted with mouse BaF3 cells at 150 mg/kg, po administered for 24 hrs by HPLC analysis; format: ADME, organism-based; settings: in vivo
[18] = Toxicity in athymic BALB/c nude mouse xenografted with mouse Ba/F3 cells harboring JAK2 V617F mutant assessed as spleen weight at 150 mg/kg, po administered for 13 days relative to control; settings: in vivo, 312 h

Tyrosine-protein kinase JAK2 (Homo sapiens), O60674 [V617F], sequence (O60674 whole entry V617F): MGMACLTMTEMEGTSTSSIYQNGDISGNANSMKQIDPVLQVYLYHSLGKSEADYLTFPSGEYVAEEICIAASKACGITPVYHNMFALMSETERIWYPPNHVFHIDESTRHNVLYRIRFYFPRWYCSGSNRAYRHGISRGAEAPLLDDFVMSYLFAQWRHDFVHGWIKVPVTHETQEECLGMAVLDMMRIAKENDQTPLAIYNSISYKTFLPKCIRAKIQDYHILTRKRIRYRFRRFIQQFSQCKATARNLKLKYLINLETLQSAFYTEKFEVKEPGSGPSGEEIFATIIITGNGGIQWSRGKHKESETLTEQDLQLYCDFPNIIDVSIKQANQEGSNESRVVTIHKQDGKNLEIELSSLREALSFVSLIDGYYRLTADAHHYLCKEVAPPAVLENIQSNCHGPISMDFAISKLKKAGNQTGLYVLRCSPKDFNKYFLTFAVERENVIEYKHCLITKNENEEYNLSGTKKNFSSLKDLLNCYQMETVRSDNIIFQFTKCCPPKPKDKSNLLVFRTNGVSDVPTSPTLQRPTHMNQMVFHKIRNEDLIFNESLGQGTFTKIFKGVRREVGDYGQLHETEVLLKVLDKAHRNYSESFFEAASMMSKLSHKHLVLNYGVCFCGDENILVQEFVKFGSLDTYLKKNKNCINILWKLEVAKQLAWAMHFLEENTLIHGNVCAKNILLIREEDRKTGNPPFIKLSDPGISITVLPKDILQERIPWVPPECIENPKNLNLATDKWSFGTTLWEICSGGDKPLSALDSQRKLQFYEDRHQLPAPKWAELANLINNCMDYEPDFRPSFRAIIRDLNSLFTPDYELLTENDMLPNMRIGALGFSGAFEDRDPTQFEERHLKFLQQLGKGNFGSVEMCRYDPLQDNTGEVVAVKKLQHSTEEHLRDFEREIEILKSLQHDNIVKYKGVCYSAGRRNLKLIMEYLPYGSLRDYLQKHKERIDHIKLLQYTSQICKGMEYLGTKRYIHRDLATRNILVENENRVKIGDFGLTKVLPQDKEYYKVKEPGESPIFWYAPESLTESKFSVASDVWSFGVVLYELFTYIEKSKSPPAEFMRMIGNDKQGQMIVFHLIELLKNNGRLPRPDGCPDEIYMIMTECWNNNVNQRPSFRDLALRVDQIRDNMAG

Row | Compound | inhibition [1] | Activity [2] [%] | Activity [3] | Activity [4] | Activity [5] | Activity [6] [%] | Activity [7] [%] | Activity [8] | Activity [9] | Activity [10] | IC50 at 48 h [11] [nM] | Activity [12] | EC50 at 16 h ([13]; EPC cells derived from healthy volunteers) [nM] | Activity ([13]; epc, 16 h) | IC50 [14] [nM] | IC50 [15] [nM] | FIC50 [16] [µM] | AUC(0-inf) [17] [ng·h/mL] | Activity [18] [%]
1 | CC(C)(C)c1nc2c3ccc(F)cc3c3c(=O)[nH]ccc3c2[nH]1 | Active | – | – | – | – | – | – | – | – | – | – | – | – | – | – | – | – | – | –
2 | Cc1cnc(Nc2ccc(OCCN3CCCC3)cc2)nc1Nc1cccc(S(=O)(=O)NC(C)(C)C)c1 | Active | – | – | – | – | – | – | – | – | – | – | – | – | – | – | – | – | – | –
3 | C1=C/COCc2cc(ccc2OCCN2CCCC2)Nc2nccc(n2)-c2cccc(c2)COC/1 [PACRITINIB] | – | 92 | Non-Toxic | Non-Toxic | Non-Toxic | 10.1 | 0.2 | Non-Toxic | Non-Toxic | Non-Toxic | 230 | Dose-Dependent Effect | 224 | Dose-Dependent Effect | 63 | 63 | 0.16 | 220 | 60
